Results collected from several papers.
Each line is one published result; the experiments were not run side by side.
Target: Protein kinase C zeta type (PRKCZ, Homo sapiens, UniProt Q05513)
Sequence (Q05513 1-592, as in one of the studies): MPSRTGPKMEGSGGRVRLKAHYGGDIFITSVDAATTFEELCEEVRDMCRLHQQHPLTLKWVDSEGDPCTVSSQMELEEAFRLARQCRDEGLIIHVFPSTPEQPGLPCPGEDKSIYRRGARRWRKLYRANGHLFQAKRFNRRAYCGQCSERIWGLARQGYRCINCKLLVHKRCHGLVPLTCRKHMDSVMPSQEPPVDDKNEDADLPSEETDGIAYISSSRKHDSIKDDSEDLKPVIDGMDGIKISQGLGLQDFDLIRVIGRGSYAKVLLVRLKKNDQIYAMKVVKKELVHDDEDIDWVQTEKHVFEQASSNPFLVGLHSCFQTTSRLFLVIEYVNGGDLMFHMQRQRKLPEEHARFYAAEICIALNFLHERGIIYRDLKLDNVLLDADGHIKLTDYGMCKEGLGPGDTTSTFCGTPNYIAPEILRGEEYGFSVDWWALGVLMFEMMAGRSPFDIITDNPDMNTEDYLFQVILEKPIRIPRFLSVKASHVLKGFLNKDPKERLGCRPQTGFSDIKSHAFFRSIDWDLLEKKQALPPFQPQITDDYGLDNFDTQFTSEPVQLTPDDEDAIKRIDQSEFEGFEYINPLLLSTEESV

Structure (SMILES) | test | conditions | endpoint | result
Cc1cc(NC(=O)c2cccc3cc(-c4cccc5[nH]nc(N)c45)ccc23)ccc1F | enzyme activity, inhibitor | 0.1 µM | activity vs control | 99%
CCCOc1ccc(OC)c(F)c1C(=O)c1ccc(C(=O)N[C@@H]2CNC[C@H]2NC(=O)c2ccc3[nH]ncc3c2)cc1 | enzyme activity, inhibitor | 10 µM | remaining activity | 60%
CN1CCC2(CC1)NC(=O)c1c(c3ccc(Cl)c(Cl)c3n1C)C2C#N (racemic) | thermal stability, DSF | 10 µM | ΔTm | 0 °C
Cc1ccc(Nc2nccc(N(C)c3ccc4c(C)n(C)nc4c3)n2)cc1S(N)(=O)=O | enzyme activity, inhibitor | 10 µM | inhibition | -2%
O=C(Nc1cnn(-c2csc(C(=O)NC3COC3)c2)c1)Nc1ccccc1Cl | enzyme activity, inhibitor | 5 µM | remaining activity | 105%
COc1cc2ncnc(Nc3ccc(Oc4ccccc4)c(C)c3C)c2cc1OC | enzyme activity, inhibitor | 1 µM | inhibition | 14%
COc1cc(Nc2cnc(C#N)c(O[C@H](C)CN(C)C)n2)ncc1-c1cnn(C)c1 | enzyme activity, inhibitor, radiometric | 10 µM | remaining activity | 79%
COc1cc(Cl)c(C(=O)N[C@@H](CN[C@H]2CC[C@@H](N)CC2)Cc2ccc(C#N)cc2)cc1-c1ccc(CN[C@H](C)c2ccc(C)cc2)o1 | enzyme activity, inhibitor | 1 µM | remaining activity | 91%
CC(C)(O)[C@H]1CC[C@H](Nc2ccc3ncc(-c4cccc(C(F)(F)F)c4)n3n2)CC1 | enzyme activity, inhibitor | 1 µM | remaining activity | 98%
COc1cccc2c(NCc3ccccc3)nc(-n3c(N)nc4ccccc43)nc12 | target engagement in cells, inhibitor, chemoproteomics | 20 mM | inhibition | 19.7%
O=C1Nc2ccc(Cl)cc2C1=Cc1cc(Cl)c(O)c(Cl)c1 | cell-free assay | 0.5 µM | remaining signal | 95.3%
Oc1cccc(-c2nc(N3CCOCC3)c3oc4ncccc4c3n2)c1 | enzyme activity, inhibitor | 10 µM | remaining activity | 98%
CCCCNc1ncc2c(-c3ccc(F)cc3)nn(C[C@H]3CC[C@H](N)CC3)c2n1 | target engagement in cells, inhibitor, chemoproteomics | 20 mM | inhibition | -19.6%
COc1cc(-c2cc(-c3ccc(N4CCNCC4)cc3)cnc2C)cc(OC)c1OC | enzyme activity, inhibitor | 1 µM | inhibition | 3%
O=C(Nc1cnn(-c2csc(C(=O)NC3COC3)c2)c1)Nc1c(F)cccc1Cl | enzyme activity, inhibitor | 5 µM | remaining activity | 93.6%
CCN(CC)CCNC(=O)c1c(C)[nH]c(/C=C2\C(=O)Nc3ccc(F)cc32)c1C | enzyme activity, inhibitor | 10 µM | inhibition | -2%
CC(C)c1ccc(NC(=O)c2cccs2)c(-c2nc3ccccc3[nH]c2=O)c1 | enzyme activity, inhibitor | 1 µM | activity vs control | 97%
CC(C)(C)C(=O)c1sc(NC2CCCCC2)nc1N | enzyme activity, inhibitor | 10 µM | remaining activity | 104%
Cn1c2c(c3ccc(Cl)c(Cl)c31)C(C#N)C1(CCOCC1)NC2=O (centres unmarked) | thermal stability, DSF | 10 µM | ΔTm | -0.2 °C
CCCS(=O)(=O)Nc1ccc(F)c(C(=O)c2c[nH]c3ncc(-c4ccc(Cl)cc4)cc23)c1F | enzyme activity, inhibitor | 1 µM | inhibition | < 20%
Cn1c2c(c3ccc(Cl)c(Cl)c31)C(C#N)C1(CCNCC1)NC2=O (racemic) | thermal stability, DSF | 10 µM | ΔTm | 0.9 °C
CC(C)(C)c1nc2c(s1)c1nc(N)ncc1c1ccc(NS(=O)(=O)c3c(F)cccc3F)c(F)c12 | enzyme activity, inhibitor, radiometric | 1 µM | remaining activity | 107%
Cn1c2c(c3ccccc31)C(C#N)C(C)(C)NC2=O (centres unmarked) | thermal stability, DSF | 10 µM | ΔTm | -0.3 °C
CCN(CC)c1ccc(C2=NNC(=O)CC2C)cc1[N+](=O)[O-] (centres unmarked) | enzyme activity, inhibitor | 10 µM | remaining activity | 102%
CCN1CCC2(CC1)NC(=O)c1c(c3ccc(Cl)c(Cl)c3n1C)C2C#N (racemic) | thermal stability, DSF | 10 µM | ΔTm | 0.1 °C
Cc1ccc(-n2nc(C(C)(C)C)cc2NC(=O)Nc2ccc(OCCN3CCOCC3)c3ccccc23)cc1 | enzyme activity, inhibitor | 10 µM | inhibition | -3%
